Test results published in ChEMBL document CHEMBL3817726, “Chemically Diverse Group I p21-Activated Kinase (PAK) Inhibitors Impart Acute Cardiovascular Toxicity with a Narrow Therapeutic Window” (J Med Chem, 2016).
Values belong to the molecule of their own block, whether it stands above or below them.

Legend:
Rattus norvegicus [1] = species: Rattus norvegicus; test: Toxicity in rat assessed as hunched posture; assay type: organism-based; conditions: in vivo
Mus musculus [2] = test: Toxicity in mouse assessed as darkened blood at 60 to 80 mg/kg, po; assay type: organism-based; conditions: in vivo
[3] = Cmax associated with acute adverse effect in mouse at 60 to 80 mg/kg, po; assay type: ADME, organism-based; conditions: in vivo
Outline: (§1)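 Mouse tolerability studies tested multiple doses, given orally or intraperitoneally. Plasma drug concentrations were measured, including at a 15 min time point. The minimum concentration associated with adverse clinical signs or death was taken as the adverse Cmax and was converted to an unbound value.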

Mus musculus [4] = test: fCmax associated with acute adverse effect in mouse at 60 to 80 mg/kg, po; assay type: ADME, organism-based; conditions: in vivo
Outline: (§2)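 Mouse tolerability studies at multiple doses, oral or intraperitoneal. Minimum unbound plasma concentration associated with adverse effects (total Cmax converted to unbound) compared with IC50 for inhibition of MEK1 S298 phosphorylation in cells.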

Mus musculus [5] = test: Toxicity in mouse assessed as slow blood flow at 60 to 80 mg/kg, po; assay type: organism-based; conditions: in vivo
Mus musculus [6] = test: Toxicity in mouse assessed as hypoactivity at 60 to 80 mg/kg, po; assay type: organism-based; conditions: in vivo
Rattus norvegicus [7] = species: Rattus norvegicus; test: Toxicity in rat assessed as hypoactivity; assay type: organism-based; conditions: in vivo
Mus musculus [8] = test: Toxicity in mouse assessed as hunched posture at 60 to 80 mg/kg, po; assay type: organism-based; conditions: in vivo
Rattus norvegicus [9] = species: Rattus norvegicus; test: Toxicity in rat assessed as slow blood flow; assay type: organism-based; conditions: in vivo
Rattus norvegicus [10] = species: Rattus norvegicus; test: Toxicity in rat assessed as darkened blood; assay type: organism-based; conditions: in vivo
Rattus norvegicus [11] = species: Rattus norvegicus; test: fCmax associated with acute adverse effect in rat; assay type: ADME, organism-based; conditions: in vivo
[12] = Fraction unbound in mouse plasma at 60 to 80 mg/kg, po; assay type: ADME, organism-based
[13] = Cmax associated with acute adverse effect in rat; assay type: ADME, organism-based; conditions: in vivo
Mus musculus [14] = test: fCmax associated with acute adverse effect in mouse at 100 mg/kg, ip; assay type: ADME, organism-based; conditions: in vivo; outline: as §2
[15] = target: Serine/threonine-protein kinase PAK 1/PAK 2 (Homo sapiens, UniProt Q13177+Q13153); test: Inhibition of PAK1/2 in human EBC1 cells assessed as phosphorylation of MEK1 at serine 298 after 2 hrs by HTRF assay; assay type: cell-based
Mus musculus [16] = test: Toxicity in mouse at 100 mg/kg, ip; assay type: organism-based; conditions: in vivo
[17] = Ratio of fCmax associated with acute adverse effect in mouse at 100 mg/kg, ip to IC50 for PAK1/2-mediated phosphorylation of MEK1 at serine 298 in human EBC1 cells
[18] = target: Serine/threonine-protein kinase PAK 2 (Homo sapiens, UniProt Q13177); test: (§3) Inhibition of human recombinant PAK2 assessed as phosphorylation of coumarin labeled FRET peptide substrate at Ser/Thr19 preincubated for 10 mins followed by ATP addition measured after 60 mins by Z'-LYTE assay
Serine/threonine-protein kinase PAK 2, sequence (Q13177 whole entry, the tested form may be a part): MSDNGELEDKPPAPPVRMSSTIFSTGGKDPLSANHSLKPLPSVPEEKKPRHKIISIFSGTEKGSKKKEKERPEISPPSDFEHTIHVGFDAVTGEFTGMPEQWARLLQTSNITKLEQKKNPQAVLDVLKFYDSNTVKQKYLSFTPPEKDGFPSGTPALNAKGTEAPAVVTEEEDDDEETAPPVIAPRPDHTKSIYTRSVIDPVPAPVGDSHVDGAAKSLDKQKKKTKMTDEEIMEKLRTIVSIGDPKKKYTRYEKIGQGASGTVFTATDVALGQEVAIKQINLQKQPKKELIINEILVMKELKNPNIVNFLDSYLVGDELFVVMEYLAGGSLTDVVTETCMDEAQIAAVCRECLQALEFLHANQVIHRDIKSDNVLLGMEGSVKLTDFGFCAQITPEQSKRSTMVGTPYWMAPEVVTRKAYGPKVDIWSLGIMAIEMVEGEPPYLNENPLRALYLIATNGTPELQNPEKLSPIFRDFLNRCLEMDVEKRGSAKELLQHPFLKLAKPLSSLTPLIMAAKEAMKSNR

[19] = target: Serine/threonine-protein kinase PAK 1 (Homo sapiens, UniProt Q13153); test: as §3, with “N-terminal 6-His-tagged PAK1 kinase domain (249 to 545 residues) expressed in Escherichia coli BL21(DE3)” for “PAK2”
Serine/threonine-protein kinase PAK 1, sequence (Q13153 whole entry, the tested form may be a part): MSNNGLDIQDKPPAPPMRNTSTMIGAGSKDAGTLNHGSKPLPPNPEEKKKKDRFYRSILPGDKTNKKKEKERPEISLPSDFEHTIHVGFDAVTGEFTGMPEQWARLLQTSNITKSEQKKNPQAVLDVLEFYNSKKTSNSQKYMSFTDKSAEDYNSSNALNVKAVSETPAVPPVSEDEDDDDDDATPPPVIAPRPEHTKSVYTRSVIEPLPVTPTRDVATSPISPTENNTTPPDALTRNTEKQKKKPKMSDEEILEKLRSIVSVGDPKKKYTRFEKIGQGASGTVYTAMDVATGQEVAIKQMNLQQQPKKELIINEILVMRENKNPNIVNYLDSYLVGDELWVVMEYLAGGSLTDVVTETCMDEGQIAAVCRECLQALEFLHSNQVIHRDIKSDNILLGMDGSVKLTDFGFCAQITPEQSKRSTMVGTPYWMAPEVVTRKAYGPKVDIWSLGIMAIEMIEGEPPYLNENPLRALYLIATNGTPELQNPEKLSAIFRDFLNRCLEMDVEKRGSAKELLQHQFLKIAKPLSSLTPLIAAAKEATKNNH

[20] = Fraction unbound in mouse plasma at 100 mg/kg, ip; assay type: ADME, organism-based
[21] = Cmax associated with acute adverse effect in mouse at 100 mg/kg, ip; assay type: ADME, organism-based; design: dose 100 mg/kg, route intraperitoneal; conditions: in vivo; outline: as §1

fraction unbound [12]: 0.017
SMILES: CCn1c(=O)c(-c2ccc(-c3cncc(C)n3)cc2Cl)cc2cnc(NCCC3CCN(C)CC3)nc21
Activity (Rattus norvegicus [1]): Toxic
Activity (Mus musculus [2]): Toxic
Cmax [3]: 16 µM
fCmax (Mus musculus [4]): 0.27 µM
Activity (Mus musculus [5]): Toxic
Activity (Mus musculus [6]): Toxic
Activity (Rattus norvegicus [7]): Toxic
Activity (Mus musculus [8]): Toxic
Activity (Rattus norvegicus [9]): Toxic
Activity (Rattus norvegicus [10]): Toxic
fCmax (Rattus norvegicus [11]): 0.076 µM
Cmax [13]: 4 µM

IC50 [15]: 0.24 µM
Ki [18]: 0.0095 µM
Ki [19]: 0.011 µM
fraction unbound [20]: 0.027
SMILES: CCc1cccn(-c2ccc(-c3cc4cnc(NC)nc4n(C[C@H]4CNCCO4)c3=O)c(Cl)c2)c1=O
fCmax (Mus musculus [14]): 0.76 µM
Activity (Mus musculus [16]): Toxic
Ratio [17]: 1
Cmax [21]: 28 µM
